Consider 31 sequences from the array DNA melting data of Ke et al. (doi:10.1101/2024.01.08.574731).

Series [1] can be described thus: folding enthalpy; higher = less favourable; fluorescence melt of hairpins on a sequencing array, two-state fit. Conditions: sodium 0.088 M. In outline: (§1)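 Folding enthalpy and melting temperature come from bootstrapped two-state fits to Cy3 fluorescence of library hairpins carrying annealed Cy3 and quencher oligos on a sequenced MiSeq flow cell. Imaging was done in 50 mM Na-HEPES pH 8.0, 25 mM NaCl, stepping by 2.5 °C up to 60 °C, and signals were normalised to pre-quench Cy3 and to control constructs. Results of four replicates were combined by inverse variance, and fitted temperatures were raised by 9.35 °C to match UV melts.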

Series [2] in a line: melting temperature; fluorescence melt of hairpins on a sequencing array, two-state fit, raised by 9.35 °C to match UV melts. Conditions: sodium 0.088 M. In outline: as §1

Turning to GAGATCGGAAACGATCTC (((((((....))))))), the folding enthalpy in series [1] is -43 kcal/mol. In addition, the Tm in series [2] was found to be 66.8 °C.

GTCTTGCGAAAGCACGAC (((.(((....))).))): in series [1], the folding enthalpy was -41.5 kcal/mol. In addition, in series [2], the Tm was 52.1 °C.

For GATCCAAGGTGGATC ((((((...)))))), in series [1], the folding enthalpy was -32.6 kcal/mol. Moreover, in series [2], the Tm amounted to 51.1 °C.

For GGACTACGAAAGTATCC (((.(((....)))))), the folding enthalpy in series [1] is -21.5 kcal/mol. Also, the Tm in series [2] came out at 36.8 °C.

For the sequence GACCCAGAAATGGGTC ((((((....)))))), the folding enthalpy in series [1] is -35.3 kcal/mol. The Tm in series [2] was found to be 64 °C.

Consider GTTCATGAAAATGAAC ((((((....)))))), for which the folding enthalpy in series [1] was -33 kcal/mol. Further, the Tm in series [2] turned out to be 52 °C.

For the sequence GTTAAAGCGAAAGCTAAC (((..(((....)))))), the folding enthalpy in series [1] is -10.3 kcal/mol. Also, the Tm in series [2] is 35.6 °C.

For the sequence GATCGGGTATCCGATC ((((((....)))))), the folding enthalpy in series [1] is -37.6 kcal/mol. For the same sequence, in series [2], the Tm came out at 65.4 °C.

Consider GATCAGGAGCTGATC ((((((...)))))), for which the folding enthalpy in series [1] is -32.3 kcal/mol. Also, the Tm in series [2] is 46.5 °C.

Turning to GTTTGACGAAAGTCAAC (((.(((....)))))), the folding enthalpy in series [1] was -14 kcal/mol. The Tm in series [2] turned out to be 46 °C.

With ATACGGAAACGTAT (((((....))))), the folding enthalpy in series [1] was -21.8 kcal/mol. The Tm in series [2] came out at 43.5 °C.

As for GTGAATGGAAACATTTAC ((.((((....)))).)), in series [1], the folding enthalpy was -32.9 kcal/mol. Besides, in series [2], the Tm turned out to be 36.5 °C.

Regarding GTCGTCACGAAAGTGGAC (((..(((....)))))), the folding enthalpy in series [1] was -13.3 kcal/mol. In series [2], the Tm worked out at 37.5 °C.

Take GCGAAGCGAAAGCTATGC ((..(((....)))..)): the folding enthalpy in series [1] was -7.44 kcal/mol. In addition, the Tm in series [2] was 40.7 °C.

Turning to GATCATTTCTATGATC ((((((....)))))), the folding enthalpy in series [1] was -41.4 kcal/mol. In addition, the Tm in series [2] worked out at 48.6 °C.

Take GCCTCGCGAAAGCAAAGC ((.(.((....)).).)): the folding enthalpy in series [1] is -9.86 kcal/mol. For the same sequence, the Tm in series [2] came to 28.4 °C.

Consider GAGCAACGAAAGTTTCTC (((.(((....))).))), for which, in series [1], the folding enthalpy is -26.3 kcal/mol. Besides, the Tm in series [2] was found to be 37 °C.

In the case of GGGTAAGGAAACTTACTC (.(((((....))))).), in series [1], the folding enthalpy was -23.7 kcal/mol. The Tm in series [2] worked out at 37.9 °C.

With GATCATAAGTATGATC ((((((....)))))), in series [1], the folding enthalpy is -33.6 kcal/mol. In series [2], the Tm came out at 47.7 °C.

Regarding GATCGTTGACACGATC ((((((....)))))), the folding enthalpy in series [1] was -38.3 kcal/mol. Further, in series [2], the Tm was found to be 52.6 °C.

For the sequence GAATGACGAAAGTCTTTC (((.(((....))).))), the folding enthalpy in series [1] is -25.6 kcal/mol. The Tm in series [2] was 44.6 °C.

For GCTTACCGAAAGGTAGC (((.(((....)))))), the folding enthalpy in series [1] is -19.8 kcal/mol. The Tm in series [2] was 53 °C.

For CACCAGAAATGGTG (((((....))))), the folding enthalpy in series [1] was -23.4 kcal/mol. The Tm in series [2] turned out to be 50 °C.

Turning to GTCGCCGAAAGGCCGAC ((((((....))).))), in series [1], the folding enthalpy is -18.1 kcal/mol. Further, in series [2], the Tm came out at 60.7 °C.

Take GACCTGCGAAAGCAAGTC (((.(((....))).))): the folding enthalpy in series [1] was -25.3 kcal/mol. For the same sequence, the Tm in series [2] was determined as 47.1 °C.

As for GAGAGGGAAACCTCTC ((((((....)))))), the folding enthalpy in series [1] is -36.2 kcal/mol. Moreover, the Tm in series [2] turned out to be 55.3 °C.

On to GATCTTTGGAAGATC ((((((...)))))), for which the folding enthalpy in series [1] is -26.6 kcal/mol. For the same sequence, the Tm in series [2] was 41.2 °C.

For the sequence GCAAACGAAAGTTAGTGC ((((((....)))..))), the folding enthalpy in series [1] was -19.7 kcal/mol. Moreover, the Tm in series [2] was found to be 32.9 °C.

With GCCGCGCGAAAGCCCAGC ((.(.((....)).).)), the folding enthalpy in series [1] is -12.7 kcal/mol. Also, the Tm in series [2] came out at 29.9 °C.

GATCAAGGGTTGATC ((((((...)))))): the folding enthalpy in series [1] was -24 kcal/mol. Moreover, the Tm in series [2] was 40.3 °C.

As to GCAGCCGAAAGGCCCTGC ((((((....)))..))), the folding enthalpy in series [1] was -12.5 kcal/mol. In series [2], the Tm is 34.8 °C.
